Measurements as given in ChEMBL document CHEMBL5537199, “Discovery and SAR Study of Boronic Acid-Based Selective PDE3B Inhibitors from a Novel DNA-Encoded Library” (J Med Chem, 2024).

Columns and labels:
[1] = biological target: cGMP-inhibited 3',5'-cyclic phosphodiesterase 3B (Homo sapiens, UniProt Q13370); experiment: Inhibition of full-length PDE3B (M1 to E1112 residues) (unknown origin) using FAM-cAMP as substrate incubated for 120 mins by TR-FRET IMAP assay
Procedure, shortened: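 Buffer 50 mM Tris-HCl pH 7.5, 8.3 mM MgCl2, 1.7 mM EGTA, 0.05% BSA. Compounds run as a concentration curve with a top final concentration of 100 μM. DMSO and 10 μM trequinsin served as controls. Terbium TR-FRET ratio read at 520:490 nm.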

[2] = biological target: cGMP-inhibited 3',5'-cyclic phosphodiesterase 3A (Homo sapiens, UniProt Q14432); experiment: Inhibition of PDE3A (M1 to Q1141 residues) (unknown origin) using FAM-cAMP as substrate incubated for 45 mins by TR-FRET IMAP assay
cGMP-inhibited 3',5'-cyclic phosphodiesterase 3A, sequence (Q14432 whole entry, the tested form may be a part): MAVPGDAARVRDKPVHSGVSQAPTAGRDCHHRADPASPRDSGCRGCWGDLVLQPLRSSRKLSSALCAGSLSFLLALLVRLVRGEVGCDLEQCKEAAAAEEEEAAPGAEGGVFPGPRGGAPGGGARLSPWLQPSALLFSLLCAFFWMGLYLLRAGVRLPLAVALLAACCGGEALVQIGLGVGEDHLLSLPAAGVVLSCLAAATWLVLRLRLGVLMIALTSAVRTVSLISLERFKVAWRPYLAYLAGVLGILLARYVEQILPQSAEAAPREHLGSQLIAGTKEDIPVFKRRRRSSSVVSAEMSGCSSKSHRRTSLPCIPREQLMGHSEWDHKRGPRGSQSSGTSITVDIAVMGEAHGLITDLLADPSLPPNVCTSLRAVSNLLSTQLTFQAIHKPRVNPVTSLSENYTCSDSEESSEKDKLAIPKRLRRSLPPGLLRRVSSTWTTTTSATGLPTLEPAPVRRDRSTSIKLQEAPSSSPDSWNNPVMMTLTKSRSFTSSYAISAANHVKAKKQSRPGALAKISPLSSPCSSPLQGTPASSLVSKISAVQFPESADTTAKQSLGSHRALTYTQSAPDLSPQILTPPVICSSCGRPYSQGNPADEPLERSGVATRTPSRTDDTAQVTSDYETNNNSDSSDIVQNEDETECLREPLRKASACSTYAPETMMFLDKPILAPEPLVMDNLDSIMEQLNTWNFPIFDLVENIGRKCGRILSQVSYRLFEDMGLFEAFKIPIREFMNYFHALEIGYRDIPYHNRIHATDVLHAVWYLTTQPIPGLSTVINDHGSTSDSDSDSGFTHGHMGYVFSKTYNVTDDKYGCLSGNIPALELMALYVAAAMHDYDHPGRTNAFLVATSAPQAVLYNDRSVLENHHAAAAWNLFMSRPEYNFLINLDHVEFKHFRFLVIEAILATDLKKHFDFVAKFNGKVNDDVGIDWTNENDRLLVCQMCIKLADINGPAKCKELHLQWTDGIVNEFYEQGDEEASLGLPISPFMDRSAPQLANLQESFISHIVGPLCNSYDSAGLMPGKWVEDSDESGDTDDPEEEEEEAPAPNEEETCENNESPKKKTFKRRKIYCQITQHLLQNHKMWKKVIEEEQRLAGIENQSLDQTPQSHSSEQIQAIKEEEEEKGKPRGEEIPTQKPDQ
Procedure, shortened: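 Full-length PDE3A at 1.6 nM with 50 nM FAM-cAMP, 45 min reaction. Buffer 50 mM Tris-HCl pH 7.5, 8.3 mM MgCl2, 1.7 mM EGTA, 0.05% BSA. Compounds run as a concentration curve with a top final concentration of 100 μM. DMSO and 10 μM trequinsin served as controls. TR-FRET read at Ex 337 nm, Em 520/490 nm.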

[3] = Selectivity ratio of inhibition for PDE3A (M1 to Q1141 residues) (unknown origin) by IMAP assay to inhibition for PDE3B (M1 to E1112 residues) (unknown origin) by IMAP assay
[4] = Selectivity ratio of inhibition for PDE3A (M1 to Q1141 residues) (unknown origin) by RF-MS assay to inhibition for PDE3B (M1 to E1112 residues) (unknown origin) by RF-MS assay

cGMP-inhibited 3',5'-cyclic phosphodiesterase 3B, sequence (Q13370 whole entry, the tested form may be a part): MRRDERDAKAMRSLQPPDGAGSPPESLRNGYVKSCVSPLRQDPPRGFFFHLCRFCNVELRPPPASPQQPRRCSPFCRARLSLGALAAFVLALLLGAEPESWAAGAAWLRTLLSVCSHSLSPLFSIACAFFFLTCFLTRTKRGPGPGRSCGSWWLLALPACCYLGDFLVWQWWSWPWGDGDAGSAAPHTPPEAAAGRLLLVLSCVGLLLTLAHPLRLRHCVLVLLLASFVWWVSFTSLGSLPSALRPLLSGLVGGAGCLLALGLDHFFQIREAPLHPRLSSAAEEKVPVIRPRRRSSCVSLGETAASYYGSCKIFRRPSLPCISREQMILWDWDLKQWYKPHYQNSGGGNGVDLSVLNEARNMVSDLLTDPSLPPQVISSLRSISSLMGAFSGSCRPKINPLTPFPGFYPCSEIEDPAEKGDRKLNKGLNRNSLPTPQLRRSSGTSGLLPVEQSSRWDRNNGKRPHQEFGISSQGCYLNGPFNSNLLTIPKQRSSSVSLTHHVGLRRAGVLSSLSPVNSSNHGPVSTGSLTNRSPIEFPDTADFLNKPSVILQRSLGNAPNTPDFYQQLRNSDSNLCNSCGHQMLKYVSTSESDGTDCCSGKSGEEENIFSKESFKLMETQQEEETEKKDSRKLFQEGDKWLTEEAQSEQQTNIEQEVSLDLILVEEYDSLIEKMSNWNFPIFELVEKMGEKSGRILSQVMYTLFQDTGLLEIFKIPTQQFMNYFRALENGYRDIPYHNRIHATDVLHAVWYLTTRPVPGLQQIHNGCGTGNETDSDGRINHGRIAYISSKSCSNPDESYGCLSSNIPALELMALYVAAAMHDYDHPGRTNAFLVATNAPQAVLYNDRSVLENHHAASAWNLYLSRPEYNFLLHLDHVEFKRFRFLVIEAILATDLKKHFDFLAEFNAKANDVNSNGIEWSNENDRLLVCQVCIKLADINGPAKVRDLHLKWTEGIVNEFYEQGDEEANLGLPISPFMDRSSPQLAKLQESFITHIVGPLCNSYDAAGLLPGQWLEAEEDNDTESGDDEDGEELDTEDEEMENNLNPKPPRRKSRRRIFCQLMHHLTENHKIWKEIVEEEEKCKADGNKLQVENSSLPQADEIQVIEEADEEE

Row | IC50 [1] [µM] | IC50 [2] [µM] | Selectivity ratio [3] | Selectivity ratio [4] | Compound
1 | 0.631 | 0.501 | 0.7 | 1 | CNC(=O)[C@@H](NC(=O)c1cc(NC(=O)c2ccc3cccnc3n2)cc(B(O)O)c1)C1CCCCC1
2 | 0.158 | 0.251 | 1.6 | 2.3 | CNC(=O)[C@@H](NC(=O)c1cc(NC(=O)c2cc(OC)c3ccccc3n2)cc(B(O)O)c1)C1CCCCC1
3 | 31.6 | 31.6 | 0.8 | 0.8 | CNC(=O)[C@H](NC(=O)c1cc(NC(=O)c2nc(C)ncc2OC)cc(B(O)O)c1)C1CCCCC1
4 | 0.316 | 1 | 3.4 | 6.3 | CNC(=O)[C@@H](NC(=O)c1cc(NC(=O)c2cc(C)cc(C)c2OC)cc(B(O)O)c1)C1CCCCC1
5 | 25.1 | 79.4 | 3.3 | 4.7 | CNC(=O)[C@H](NC(=O)c1cc(NC(=O)C(C)Oc2c(C)cccc2C)cc(B(O)O)c1)C1CCCCC1 (stereo not given in full)
6 | 31.6 | 39.8 | 1.3 | 1.8 | CNC(=O)[C@@H](NC(=O)c1cc(NC(=O)c2ccc3cc(OC)ccc3c2)cc(B(O)O)c1)C1CCCCC1
7 | 2 | 25.1 | 14 | 25 | COc1ccc2c(OC)cc(C(=O)Nc3cc(B(O)O)cc(C(=O)NCC(C)OC)c3)nc2c1 (stereo not given)
8 | 0.2 | 0.501 | 2.6 | 3.8 | CCNC(=O)N1CCCCC(NC(=O)c2cc(NC(=O)c3cc(C)cc(C)c3OC)cc(B(O)O)c2)C1 (stereo not given)
9 | 0.794 | 31.6 | 46 | 46 | COc1ccc2c(OC)cc(C(=O)Nc3cc(B(O)O)cc(C(=O)N4CCCC4)c3)nc2c1
10 | 2 | 15.8 | 8.5 | 16 | COc1ccc2c(OC)cc(C(=O)Nc3cc(B(O)O)cc(C(=O)N[C@@H](C(N)=O)C(C)C)c3)nc2c1
11 | 20 | 12.6 | 0.7 | 0.9 | CNC(=O)[C@@H](NC(=O)c1cc(NC(=O)c2cnc3ccccc3c2)cc(B(O)O)c1)C1CCCCC1
12 | 10 | 12.6 | 1.4 | 4.2 | COc1ccc2c(OC)cc(C(=O)Nc3cccc(B(O)O)c3)nc2c1
13 | 0.316 | 10 | 37 | 78 | CNC(=O)[C@H](NC(=O)c1cc(NC(=O)c2cc(OC)c3ccc(OC)cc3n2)cc(B(O)O)c1)C1CCCCC1
14 | 0.794 | 2 | 2.6 | 6.6 | CNC(=O)[C@H](NC(=O)c1cc(NC(=O)c2cc(C)cc(C)c2OC)cc(B(O)O)c1)C1CCCCC1
15 |  | 31.6 |  |  | COc1ccc2c(OC)cc(C(=O)Nc3cc(B(O)O)cc(C(=O)N[C@H]4CCCOC4)c3)nc2c1
16 | 0.631 | 0.251 | 0.4 |  | CNC(=O)[C@@H](NC(=O)c1cc(NC(=O)c2cc3c(c(OC)c2)OCC(=O)N3)cc(B(O)O)c1)C1CCCCC1
17 | 0.631 | 15.8 | 21 | 62 | COc1ccc2c(OC)cc(C(=O)Nc3cc(B(O)O)cc(C(=O)N(C)Cc4ccccc4)c3)nc2c1
18 | 0.00631 | 0.00501 | 0.7 | 1 | CNC(=O)[C@@H](NC(=O)c1cc(NC(=O)c2cc(F)cc3nccnc23)cc(B(O)O)c1)C1CCCCC1
19 | 0.2 | 0.398 | 2 | 2.7 | CNC(=O)[C@@H](NC(=O)c1cc(NC(=O)c2nccc3ccccc23)cc(B(O)O)c1)C1CCCCC1
20 | > 100 | > 100 |  |  | COc1ccc2c(OC)cc(C(=O)N(C)c3cc(B(O)O)cc(C(=O)NC(C)C)c3)nc2c1
21 |  | 63.1 |  |  | COc1ccc2c(OC)cc(C(=O)Nc3cc(B(O)O)cc(C(=O)N[C@@H]4CCCOC4)c3)nc2c1
